The source of these data is ChEMBL document CHEMBL4392833, “Thiazolyl-pyrazole derivatives as potential antimycobacterial agents” (Bioorg Med Chem Lett, 2019).

Assay [1] has as its system Mycobacterium tuberculosis variant bovis. Description: Antitubercular activity against dormant stage of Mycobacterium bovis BCG ATCC 35743 assessed as growth inhibition at 10 ug/ml after 12 days by nitrate reductase assay relative to control. The assay is classed as functional. Particulars: BCG str. ATCC 35743, 288 h.
Assay [2] shares this test system. In words: Antitubercular activity against dormant stage of Mycobacterium bovis BCG ATCC 35743 by two fold dilution technique. The assay is classed as functional. The following applies: BCG str. ATCC 35743. The method, boiled down: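 MIC against dormant-stage bacilli, read out by XTT reduction menadione assay (XRMA), with rifampicin MIC determined the same way as reference.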

Assay [3] shares this test system. In words: Antitubercular activity against dormant stage of Mycobacterium bovis BCG ATCC 35743 assessed as growth inhibition at 30 ug/ml after 12 days by nitrate reductase assay relative to control. The assay is classed as functional. Particulars: BCG str. ATCC 35743, 288 h.
The test system is the same in assay [4]. In words: Antitubercular activity against dormant stage of Mycobacterium bovis BCG ATCC 35743 after 12 days by nitrate reductase assay. The assay is classed as functional, organism-based. Particulars: BCG str. ATCC 35743, 288 h.
The test system is the same in assay [5]. In words: Antitubercular activity against dormant stage of Mycobacterium bovis BCG ATCC 35743 assessed as growth inhibition at 3 ug/ml after 12 days by nitrate reductase assay relative to control. The assay is classed as functional. Particulars: BCG str. ATCC 35743, 288 h.
For assay [6] the test system is unchanged. Description: Potency index, ratio of rifampicin MIC to test compound MIC for dormant stage of Mycobacterium bovis BCG ATCC 35743. The assay is classed as functional, BCG str. ATCC 35743.

A value given as a limit tells only on which side of the number the result lay.

In the case of `Cc1nc(C)c(-c2nn(-c3ccc(F)cc3)cc2/C=C/C(=O)c2cc(Cl)c(C)cc2O)s1`, the inhibition (usually the share of the control response that was lost under treatment) at 10 µg/mL in assay [1] was determined as 52.8%. Further, in assay [2], the MIC90 (commonly the lowest concentration that inhibits either 90% of growth or 90% of the strains tested, depending on the study) is 6.85 µM. The inhibition at 30 µg/mL in assay [3] stood at 97.2%. In addition, the half-maximal inhibitory concentration (IC50) (in general, the concentration that gives 50% inhibition) in assay [4] is 0.79 µM. In addition, the inhibition at 3 µg/mL in assay [5] was 8.47%.
On the same counts, the results for `Cc1nc(C)c(-c2nn(-c3ccc(F)cc3)cc2/C=C/C(=O)c2c(O)cc(C)c(Cl)c2C)s1` are 4.19%, over 30 µg/mL, 9.91%, over 30 µg/mL and 8.39%.
In the case of `Cc1nc(C)c(-c2nn(-c3ccc(F)cc3)cc2/C=C/C(=O)c2cc(Cl)cc(Cl)c2O)s1`, in assay [1], the inhibition at 10 µg/mL amounted to 10.1%. Further, the MIC90 in assay [2] was over 30 µg/mL. Further, in assay [3], the inhibition at 30 µg/mL is 29.8%. The half-maximal inhibitory concentration (IC50) in assay [4] was over 30 µg/mL. Also, the inhibition at 3 µg/mL in assay [5] worked out at 8.72%.
For the compound `Cc1nc(C)c(-c2nn(-c3ccc(F)cc3)cc2-c2cc(=O)c3cc(Cl)c(C)cc3o2)s1`, in assay [1], the inhibition at 10 µg/mL was 98.9%. The compound also displayed an MIC90 in assay [2] of 2.85 µM. In addition, the inhibition at 30 µg/mL in assay [3] came out at 98.2%. In assay [4], this compound showed an IC50 of 3.69 µM. Further, the inhibition at 3 µg/mL in assay [5] amounted to 99.7%.
The like results for `Cc1ccc(O)c(C(=O)/C=C/c2cn(-c3ccc(F)cc3)nc2-c2sc(C)nc2C)c1` were, in that order, 85.2%, 16.2 µM, 96.9%, 1.59 µM and 60.9%.
The like results for `Cc1nc(C)c(-c2nn(-c3ccc(F)cc3)cc2C2CC(c3cc(Cl)ccc3O)=NN2)s1` (stereo not drawn) were, in that order, 99.7%, 1.54 µM, 99.7%, 2.48 µM and 99.2%.
On the same counts, the results for `Cc1nc(C)c(-c2nn(-c3ccc(F)cc3)cc2C2CC(c3cc(Cl)c(C)cc3O)=NN2)s1` (stereo not drawn) are 89.7%, 4.77 µM, 98.5%, 9.65 µM and 69.6%.
With `Cc1nc(C)c(-c2nn(-c3ccc(F)cc3)cc2/C=C/C(=O)c2cc(Cl)ccc2O)s1`, the inhibition at 10 µg/mL in assay [1] came out at 5.45%. The same compound returned an MIC90 in assay [2] of over 30 µg/mL. In assay [3], the inhibition at 30 µg/mL came to 19.6%. In addition, in assay [4], the 50% inhibitory concentration (IC50) was over 30 µg/mL. The inhibition at 3 µg/mL in assay [5] came to 5.71%.
With `Cc1nc(C)c(-c2nn(-c3ccc(F)cc3)cc2/C=C/C(=O)c2cc(Br)ccc2O)s1`, in assay [1], the inhibition at 10 µg/mL was 16.4%. Further, the MIC90 in assay [2] was over 30 µg/mL. Besides, the inhibition at 30 µg/mL in assay [3] was found to be 19.2%. In assay [4], this compound yielded a half-maximal inhibitory concentration (IC50) of over 30 µg/mL. Moreover, the inhibition at 3 µg/mL in assay [5] was 5.7%.
For `Cc1nc(C)c(-c2nn(-c3ccc(F)cc3)cc2C2CC(c3cc(Br)ccc3O)=NN2)s1` (stereo not drawn), the inhibition at 10 µg/mL in assay [1] turned out to be 98.7%. Besides, the MIC90 in assay [2] was found to be 0.39 µM. For the same compound, the inhibition at 30 µg/mL in assay [3] came to 99.5%. The Ratio in assay [6] came out at 4. Besides, the concentration for half-maximal inhibition (IC50) in assay [4] turned out to be 5.79 µM. Besides, the inhibition at 3 µg/mL in assay [5] came to 96.2%.
`Cc1ccc2oc(-c3cn(-c4ccc(F)cc4)nc3-c3sc(C)nc3C)cc(=O)c2c1`: in assay [1], the inhibition at 10 µg/mL worked out at 96.6%. This compound also had an MIC90 in assay [2] of 1.18 µM. Besides, the inhibition at 30 µg/mL in assay [3] was 95.6%. The same compound returned a half-inhibitory concentration (IC50) in assay [4] of 5.89 µM. The inhibition at 3 µg/mL in assay [5] is 97.6%.
As for `CO[C@H]1/C=C/O[C@@]2(C)Oc3c(C)c(O)c4c(O)c(c(/C=N/N5CCN(C)CC5)c(O)c4c3C2=O)NC(=O)/C(C)=C\C=C\[C@H](C)[C@H](O)[C@@H](C)[C@@H](O)[C@@H](C)[C@H](OC(C)=O)[C@@H]1C` [RIFAMPIN], the MIC90 in assay [2] amounted to 0.98 µM. This compound also returned a 50% inhibitory concentration (IC50) in assay [4] of 0.91 µM.
On to `Cc1nc(C)c(-c2nn(-c3ccc(F)cc3)cc2C2CC(c3c(O)cc(C)c(Cl)c3C)=NN2)s1` (stereo not drawn), for which the inhibition at 10 µg/mL in assay [1] is 98%. This compound showed an MIC90 in assay [2] of 4.55 µM. In addition, the inhibition at 30 µg/mL in assay [3] worked out at 98.4%. In assay [4], the IC50 worked out at 5.04 µM. In addition, the inhibition at 3 µg/mL in assay [5] amounted to 89%.
The like results for `Cc1ccc(O)c(C2=NNC(c3cn(-c4ccc(F)cc4)nc3-c3sc(C)nc3C)C2)c1` (stereo not drawn) were, in that order, 82.7%, 63.1 µM, 97.5%, 46.4 µM and 33%.
